Measured values: publication PMC3362663 (Bioorganic & medicinal chemistry letters, 2012)
pIC50: −log10 of the molar value. Each block holds one compound with its values, some of them ahead of it.

Key:
Epac2 [1] = target: T1, Epac2 (Mus musculus, UniProt Q9EQZ6); assay: 8-NBD-cAMP competition binding to Epac2, dose-dependent titration
T1 sequence (Q9EQZ6 1-993 isoform Q9EQZ6-3): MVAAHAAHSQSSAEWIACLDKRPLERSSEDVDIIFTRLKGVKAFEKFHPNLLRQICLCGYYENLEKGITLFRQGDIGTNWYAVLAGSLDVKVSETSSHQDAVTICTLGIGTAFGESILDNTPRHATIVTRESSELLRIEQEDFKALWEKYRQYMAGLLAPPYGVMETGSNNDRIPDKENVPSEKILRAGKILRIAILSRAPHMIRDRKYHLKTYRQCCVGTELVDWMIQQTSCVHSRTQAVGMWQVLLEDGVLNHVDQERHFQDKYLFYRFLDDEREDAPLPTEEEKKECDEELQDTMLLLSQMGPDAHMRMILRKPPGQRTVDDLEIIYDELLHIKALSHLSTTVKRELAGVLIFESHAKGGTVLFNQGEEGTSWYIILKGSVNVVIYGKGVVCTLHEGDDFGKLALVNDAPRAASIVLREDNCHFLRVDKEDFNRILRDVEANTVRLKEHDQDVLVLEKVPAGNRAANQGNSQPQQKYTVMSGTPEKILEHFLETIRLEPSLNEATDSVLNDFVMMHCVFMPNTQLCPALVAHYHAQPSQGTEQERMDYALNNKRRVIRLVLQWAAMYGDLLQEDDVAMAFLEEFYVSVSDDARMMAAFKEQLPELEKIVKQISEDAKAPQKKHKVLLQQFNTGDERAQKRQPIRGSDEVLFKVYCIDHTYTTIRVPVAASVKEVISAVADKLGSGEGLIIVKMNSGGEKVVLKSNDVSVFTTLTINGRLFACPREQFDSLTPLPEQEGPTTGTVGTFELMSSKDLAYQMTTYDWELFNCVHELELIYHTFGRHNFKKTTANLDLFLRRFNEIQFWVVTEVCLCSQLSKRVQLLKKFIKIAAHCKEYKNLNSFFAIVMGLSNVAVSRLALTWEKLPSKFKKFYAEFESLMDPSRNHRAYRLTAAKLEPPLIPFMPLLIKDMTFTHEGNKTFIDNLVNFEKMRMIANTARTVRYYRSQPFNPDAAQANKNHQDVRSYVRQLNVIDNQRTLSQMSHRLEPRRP

type II PKA holoenzyme = assay: Counter-screen: type II PKA holoenzyme activity; type: biochemical; details: 25 μM compound, 100 μM cAMP
HEK293/Epac2 cells = assay: Epac2-mediated Akt/PKB phosphorylation; type: cell-based; details: 10 μM, 5 min pretreatment before 10 μM 007-AM
How it was run: (§1)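 HEK293 cells ectopically expressing Epac1 or Epac2 were pretreated, or not, with 10 μM test compound and then stimulated with 10 μM 007-AM. Cell lysates were analysed by Western blot with anti-phospho-Ser473 and anti-phospho-Thr308 PKB antibodies.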

type I PKA holoenzyme = assay: Counter-screen: type I PKA holoenzyme activity; type: biochemical; details: 25 μM compound, 100 μM cAMP
Epac1 = target: T2, Epac1 (Homo sapiens, UniProt O95398); assay: cAMP-mediated Epac1 GEF activity; type: biochemical; details: for Inhibition of Epac1 GEF (Rap1-GDP exchange) activity: 25 μM compound in the presence of equal concentration (25 μM) of cAMP
T2 sequence (O95398 1-923): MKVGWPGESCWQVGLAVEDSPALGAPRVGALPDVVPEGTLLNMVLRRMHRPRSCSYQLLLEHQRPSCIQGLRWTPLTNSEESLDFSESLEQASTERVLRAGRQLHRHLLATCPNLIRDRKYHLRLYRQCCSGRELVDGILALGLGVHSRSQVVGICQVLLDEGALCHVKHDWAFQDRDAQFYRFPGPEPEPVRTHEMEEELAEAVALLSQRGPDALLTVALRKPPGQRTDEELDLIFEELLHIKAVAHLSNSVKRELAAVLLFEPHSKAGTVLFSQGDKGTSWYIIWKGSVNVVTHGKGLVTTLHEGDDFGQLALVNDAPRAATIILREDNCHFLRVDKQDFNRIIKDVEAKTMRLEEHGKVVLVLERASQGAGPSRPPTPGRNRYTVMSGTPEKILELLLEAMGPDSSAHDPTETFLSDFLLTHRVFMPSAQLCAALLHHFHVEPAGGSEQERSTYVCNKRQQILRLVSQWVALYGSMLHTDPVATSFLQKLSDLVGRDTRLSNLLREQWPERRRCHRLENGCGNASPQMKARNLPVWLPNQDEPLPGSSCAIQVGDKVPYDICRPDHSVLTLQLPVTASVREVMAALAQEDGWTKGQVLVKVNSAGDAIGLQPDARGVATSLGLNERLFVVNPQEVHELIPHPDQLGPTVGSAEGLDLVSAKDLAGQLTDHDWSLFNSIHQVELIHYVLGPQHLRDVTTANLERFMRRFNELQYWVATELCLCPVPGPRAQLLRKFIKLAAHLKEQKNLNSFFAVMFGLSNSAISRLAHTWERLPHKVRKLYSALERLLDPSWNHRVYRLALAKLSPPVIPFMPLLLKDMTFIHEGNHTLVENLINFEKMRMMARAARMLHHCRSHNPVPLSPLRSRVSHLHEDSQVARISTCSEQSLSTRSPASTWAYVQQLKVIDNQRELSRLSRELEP

Epac2 [2] = target: T1, Epac2; assay: cAMP-mediated Epac2 GEF activity, purified recombinant full-length protein; type: biochemical; details: for Inhibition of Epac2 GEF activity: 25 μM compound in the presence of equal concentration (25 μM) of cAMP
HEK293/Epac1 cells = assay: Epac1-mediated Akt/PKB phosphorylation; type: cell-based; details: 10 μM, 5 min pretreatment before 10 μM 007-AM
How it was run: as §1

[3] = 25 μM in the presence of equal molar concentration of cAMP, unpublished data

Compound: N#Cc1c(C2CCCCC2)nc(S)[nH]c1=O [5a]
pIC50 (Epac2 [1]): < 3.52
Relative Potency (RA) (Epac2 [1]; RA = IC50, cAMP/IC50, compound): <0.16

Compound: Cc1ccc(C)c(CSc2nc(C3CC3)c(C#N)c(=O)[nH]2)c1 [6g, 4-Cyclopropyl-2-(2,5-dimethylbenzylsulfanyl)-6-oxo-1,6-dihydro-pyrimidine-5-carbonitrile]
Effect on cAMP-induced type II PKA holoenzyme activation (type II PKA holoenzyme): not to alter
Block of Epac2-mediated Akt phosphorylation (HEK293/Epac2 cells): completely blocked
Effect on cAMP-induced type I PKA holoenzyme activation (type I PKA holoenzyme): not to alter
Inhibition of Epac1 GEF (Rap1-GDP exchange) activity (Epac1): more Epac2-specific
Inhibition of Epac2 GEF activity (Epac2 [2]): inhibit Epac2 GEF activity to basal levels
Block of Epac1-mediated Akt phosphorylation (HEK293/Epac1 cells): completely blocked

Compound: Cc1ccc(C)c(CSc2nc(C3CCCC3)c(C#N)c(=O)[nH]2)c1 [6h, 4-Cyclopentyl-2-(2,5-dimethyl-benzylsulfanyl)-6-oxo-1,6-dihydro-pyrimidine-5-carbonitrile]
Effect on cAMP-induced type II PKA holoenzyme activation (type II PKA holoenzyme): not to alter
Block of Epac2-mediated Akt phosphorylation (HEK293/Epac2 cells): completely blocked
Effect on cAMP-induced type I PKA holoenzyme activation (type I PKA holoenzyme): not to alter
Inhibition of Epac1 GEF (Rap1-GDP exchange) activity (Epac1): inhibit Epac1-mediated Rap1-GDP exchange activity
Inhibition of Epac2 GEF activity (Epac2 [2]): inhibit Epac2 GEF activity to basal levels
Block of Epac1-mediated Akt phosphorylation (HEK293/Epac1 cells): completely blocked

Compound: Cc1ccc(C)c(CSc2nc(C3CCNCC3)c(C#N)c(=O)[nH]2)c1 [6k]
pIC50 (Epac2 [1]): < 3.52

Compound: N#Cc1c(C2CCCCC2)nc(Nc2ccccc2)[nH]c1=O [8a]
pIC50 (Epac2 [1]): < 3.52

Compound: N#Cc1c(C2CCCCC2)nc(Nc2ccc(Cl)cc2)[nH]c1=O [8b]
pIC50 (Epac2 [1]): < 3.52

Compound: N#Cc1c(C2CCCCC2)nc(SCC(=O)Nc2ccccc2)[nH]c1=O [11a]
pIC50 (Epac2 [1]): < 3.52

Compound: O=S(=O)(NCCNC/C=C/c1ccc(Br)cc1)c1cccc2cnccc12 [H89, reference compound]
Effect on cAMP-induced type II PKA holoenzyme activation (type II PKA holoenzyme): blocked the type I or II PKA activities completely
Effect on cAMP-induced type I PKA holoenzyme activation (type I PKA holoenzyme): blocked the type I or II PKA activities completely

Continued, values first:

pIC50 (Epac2 [1]): < 3.52
Compound: Cc1cc(C)c(NC(=O)CSc2nc(C3CCCCC3)c(C#N)c(=O)[nH]2)c(C)c1 [11b]

pIC50 (Epac2 [1]): < 3.52
Compound: Cc1ccc(NC(=O)CSc2nc(C3CCCCC3)c(C#N)c(=O)[nH]2)cc1 [11c]

Inhibition of Epac1 activity (Epac1; [3]): completely inhibiting
Inhibition of Epac2 activity (Epac2 [2]; [3]): completely inhibiting
Compound: Cc1ccc(C)c(CSc2nc(C3CCCCC3)c(C#N)c(=O)[nH]2)c1 [compound 1]

pIC50 (Epac2 [1]): < 3.52
Compound: N#Cc1c(C2CCCCC2)nc(SCC(=O)O)[nH]c1=O [compound 10]
